Reference: ChEMBL document CHEMBL1131129, “Geometrically and conformationally restrained cinnamoyl compounds as inhibitors of HIV-1 integrase: synthesis, biological evaluation, and molecular modeling” (J Med Chem, 1998)

What was measured:
MT4 = experiment: Compound concentration required to reduce the exponential growth of MT-4 cells by 50%; format: functional; settings: Homo sapiens
How it was run: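 Lymphoid MT-4 cells in suspension culture, grown at 37 °C under 5% CO2 in RPMI 1640 with 10% FCS, penicillin G and streptomycin, and checked for mycoplasma. Compounds were dissolved in DMSO as a 200 mM stock, then diluted. Cytotoxicity was read as viability of mock-infected cells by MTT. The CC50 is the concentration reducing exponential cell growth by 50%.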

[1] = target: T1, Human immunodeficiency virus type 1 integrase (Human immunodeficiency virus 1, UniProt Q7ZJM1); experiment: (§1) Compound concentration required to reduce HIV-1 Integrase 3'-processing activity by 50%
T1 sequence (Q7ZJM1 whole entry): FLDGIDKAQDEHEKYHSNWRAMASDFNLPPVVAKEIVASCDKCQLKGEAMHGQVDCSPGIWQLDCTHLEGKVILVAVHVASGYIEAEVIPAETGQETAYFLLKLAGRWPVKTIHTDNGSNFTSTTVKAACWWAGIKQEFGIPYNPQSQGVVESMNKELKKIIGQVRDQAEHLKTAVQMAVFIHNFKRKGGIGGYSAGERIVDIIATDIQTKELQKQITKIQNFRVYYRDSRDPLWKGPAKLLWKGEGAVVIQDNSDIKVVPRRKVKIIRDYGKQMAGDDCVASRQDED

Homo sapiens = species on record: Homo sapiens; experiment: Fold increase in protein-linked DNA breaks (PLDB) with respect to untreated controls.; format: functional
How it was run: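 KB cells labeled with [14C]thymidine (0.75 μCi/mL) for 48 h, trypsinized, resuspended at 3×10^5/mL, preincubated 1 h at 37 °C. […] Protein-linked DNA breaks quantified by K-SDS coprecipitation after SDS lysis, needle shearing, 65 °C incubation and 100 mM KCl precipitation. Expressed relative to untreated controls.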

KB = experiment: Compound concentration required to reduce the exponential growth of KB cells by 50%; format: functional; settings: Homo sapiens
[2] = target: T1, Human immunodeficiency virus type 1 integrase; experiment: as §1; remark: listed apart in the source
How it was run: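 His-tagged HIV-1 IN expressed in E. coli BL21(DE3), Ni-purified with 5 mM CHAPS. Released GT dinucleotide recovered by DEAE filtration and counted. Mean of three independent determinations.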

With `O=C(/C=C/c1ccc(O)cc1)c1ccc(O)cc1O` [ISOLIQUIRITIGENIN] the CC50 (MT4) was 7.4 µM, the IC50 ([1]; read-out: IC50) was > 100 µM and the Fold increase (Homo sapiens) was 1.7. It also gave a CC50 (KB) of 12 µM.

`O=C1/C(=C/c2ccc(O)c(O)c2)CNC/C1=C\c1ccc(O)c(O)c1` showed a CC50 (MT4) of 21 µM, an IC50 ([1]; read-out: IC50) of 0.2 µM and a Fold increase (Homo sapiens) of 1.4. The CC50 (KB) was 32 µM.

For `COc1cc(/C=C/C(=O)/C=C/c2ccc(O)c(OC)c2)ccc1O`, the CC50 (MT4) was 1.4 µM, the IC50 ([1]; read-out: IC50) was 37 µM and the Fold increase (Homo sapiens) was 1.2. The CC50 (KB) was 8.5 µM.

In the case of `O=C1/C(=C/c2ccc(O)c(O)c2)CSC/C1=C\c1ccc(O)c(O)c1`, the CC50 (MT4) is reported as 4 µM, the IC50 ([1]; read-out: IC50) is reported as 0.2 µM and the Fold increase (Homo sapiens) is reported as 1.1. The CC50 (KB) was 3.9 µM.

With `COc1cc([C@@H]2c3cc4c(cc3[C@@H](O[C@@H]3O[C@@H]5CO[C@@H](C)O[C@H]5[C@H](O)[C@H]3O)[C@H]3COC(=O)[C@H]23)OCO4)cc(OC)c1O` [ETOPOSIDE] the CC50 (MT4) was 0.08 µM and the CC50 (KB) was 0.1 µM.

For `O=C(/C=C(O)/C=C/c1ccc(O)c(O)c1)/C=C/c1ccc(O)c(O)c1`, the CC50 (MT4) was 17 µM, the IC50 ([1]; read-out: IC50) was 0.7 µM and the Fold increase (Homo sapiens) was 1.1. It also gave a CC50 (KB) of 4.1 µM.

In the case of `Nc1nc[nH]n1` [AMITROLE], the CC50 (MT4) is reported as 100 µM, the IC50 [1] is reported as 0.17 µg/mL and the Fold increase (Homo sapiens) is reported as 1.1. For the same compound, the CC50 (KB) was 100 µM.

`COc1cc(/C=C/C(=O)CC(=O)/C=C/c2ccc(O)c(OC)c2)ccc1O` [CURCUMIN] gave a CC50 (MT4) of 7.4 µM, an IC50 ([1]; read-out: IC50) of 30 µM and a Fold increase (Homo sapiens) of 1. It also gave a CC50 (KB) of 16 µM.

With `O=C(/C=C/c1ccc(O)cc1)/C=C/c1ccc(O)cc1` the CC50 (MT4) was 1.6 µM, the IC50 ([1]; read-out: IC50) was > 100 µM and the Fold increase (Homo sapiens) was 1.1. The CC50 (KB) was 7.4 µM.

With `O=C1/C(=C/c2ccc(O)c(O)c2)Cc2ccccc21` the CC50 (MT4) was 5.5 µM, the Fold increase (Homo sapiens) was 5.1 and the CC50 (KB) was 9.2 µM. The IC50 [2] was 86 µM.

For `O=C(/C=C/c1ccc(O)c(O)c1)c1ccc(O)cc1O` [BUTEIN], the CC50 (MT4) was 5.3 µM, the IC50 ([1]; read-out: IC50) was 20 µM and the Fold increase (Homo sapiens) was 2.2. For the same compound, the CC50 (KB) was 9.1 µM.

Compound `O=C(/C=C/c1ccc(O)c(O)c1)c1ccc(O)cc1` has a CC50 (MT4) of 4.4 µM, an IC50 ([1]; read-out: IC50) of 1.3 µM and a Fold increase (Homo sapiens) of 1.6. For the same compound, the CC50 (KB) was 5.9 µM.

For `O=C(/C=C/c1ccc(O)cc1)CC(=O)/C=C/c1ccc(O)cc1` [BISDEMETHOXYCURCUMIN], the CC50 (MT4) was 13 µM, the IC50 ([1]; read-out: IC50) was > 100 µM and the Fold increase (Homo sapiens) was 0.9. The CC50 (KB) was 8.5 µM.

Work on `O=C(/C=C/c1ccc(O)c(O)c1)/C=C/c1ccc(O)c(O)c1` yielded a CC50 (MT4) of 38 µM, an IC50 ([1]; read-out: IC50) of 0.6 µM and a Fold increase (Homo sapiens) of 1.1. For the same compound, the CC50 (KB) was 21 µM.

For `COc1ccc(/C=C/C(=O)/C=C(O)/C=C/c2ccc(OC)c(OC)c2)cc1OC`, the CC50 (MT4) was 4.1 µM, the IC50 ([1]; read-out: IC50) was > 100 µM and the Fold increase (Homo sapiens) was 1.4. The CC50 (KB) was 2 µM.

`O=C1/C(=C/c2ccc(O)c(O)c2)COC/C1=C\c1ccc(O)c(O)c1` was tested, and the CC50 (MT4) was 10 µM, the IC50 ([1]; read-out: IC50) was 0.2 µM and the Fold increase (Homo sapiens) was 0.9. For the same compound, the CC50 (KB) was 15 µM.

For `O=C(/C=C(O)/C=C/c1ccccc1)/C=C/c1ccccc1`, the CC50 (MT4) was 41 µM, the IC50 ([1]; read-out: IC50) was > 100 µM and the Fold increase (Homo sapiens) was 0.8. It also gave a CC50 (KB) of 29 µM.

Compound `O=C1/C(=C/c2ccc(O)c(O)c2)CC/C1=C\c1ccc(O)c(O)c1` has a CC50 (MT4) of 15 µM, an IC50 ([1]; read-out: IC50) of 1 µM and a Fold increase (Homo sapiens) of 4. It also gave a CC50 (KB) of 17 µM.

Compound `O=C(/C=C/c1ccc(O)c(O)c1)c1ccccc1` has a CC50 (MT4) of 1.7 µM, an IC50 ([1]; read-out: IC50) of 2.3 µM and a Fold increase (Homo sapiens) of 1.3. For the same compound, the CC50 (KB) was 3.1 µM.

Compound `O=C1C(=Cc2ccc(O)c(O)c2)C(=O)c2ccccc21` has a CC50 (MT4) of 32 µM, an IC50 ([1]; read-out: IC50) of 3 µM and a Fold increase (Homo sapiens) of 2. The CC50 (KB) was 50 µM.

Work on `O=C(/C=C/c1ccc(O)cc1)c1cccc(C(=O)/C=C/c2ccc(O)cc2)c1` yielded a CC50 (MT4) of 35 µM, an IC50 ([1]; read-out: IC50) of 30 µM and a Fold increase (Homo sapiens) of 1.2. It also gave a CC50 (KB) of 22 µM.

Work on `O=C(/C=C/c1ccc(O)c(O)c1)c1cccc(C(=O)/C=C/c2ccc(O)c(O)c2)c1` yielded a CC50 (MT4) of 5 µM, an IC50 ([1]; read-out: IC50) of 0.8 µM and a Fold increase (Homo sapiens) of 1.2. For the same compound, the CC50 (KB) was 5.8 µM.

In the case of `O=C(/C=C/c1ccc(O)c(O)c1)CCc1ccccc1`, the CC50 (MT4) is reported as 15 µM, the IC50 ([1]; read-out: IC50) is reported as > 100 µM and the Fold increase (Homo sapiens) is reported as 1. It also gave a CC50 (KB) of 30 µM.

With `COc1cc(/C=C2\CCC/C(=C\c3ccc(O)c(OC)c3)C2=O)ccc1O` [CYCLOVALONE] the CC50 (MT4) was 2.4 µM, the IC50 ([1]; read-out: IC50) was > 100 µM and the Fold increase (Homo sapiens) was 1.8. For the same compound, the CC50 (KB) was 6.7 µM.

In the case of `CC[C@@]1(O)C(=O)OCc2c1cc1n(c2=O)Cc2cc3ccccc3nc2-1` [CAMPTOTHECIN], the CC50 (MT4) is reported as 0.01 µM, the IC50 ([1]; read-out: IC50) is reported as > 100 µM and the Fold increase (Homo sapiens) is reported as 3.5. For the same compound, the CC50 (KB) was 0.006 µM.

`O=C1/C(=C/c2ccc(O)c(O)c2)CCC/C1=C\c1ccc(O)c(O)c1` showed a CC50 (MT4) of 7.4 µM, an IC50 ([1]; read-out: IC50) of 0.9 µM and a Fold increase (Homo sapiens) of 1.4. It also gave a CC50 (KB) of 8.9 µM.

In the case of `COc1ccc(/C=C/C(=O)/C=C/c2ccc(OC)c(OC)c2)cc1OC`, the CC50 (MT4) is reported as 4.1 µM, the IC50 ([1]; read-out: IC50) is reported as > 100 µM and the Fold increase (Homo sapiens) is reported as 1.1. For the same compound, the CC50 (KB) was 6.7 µM.
